The record followed here is ChEMBL document CHEMBL1938282 (J Med Chem, 2011).

The target in experiment [1] is T1, Amine oxidase [flavin-containing] A (Bos taurus, UniProt P21398).
T1 sequence (P21398 whole entry): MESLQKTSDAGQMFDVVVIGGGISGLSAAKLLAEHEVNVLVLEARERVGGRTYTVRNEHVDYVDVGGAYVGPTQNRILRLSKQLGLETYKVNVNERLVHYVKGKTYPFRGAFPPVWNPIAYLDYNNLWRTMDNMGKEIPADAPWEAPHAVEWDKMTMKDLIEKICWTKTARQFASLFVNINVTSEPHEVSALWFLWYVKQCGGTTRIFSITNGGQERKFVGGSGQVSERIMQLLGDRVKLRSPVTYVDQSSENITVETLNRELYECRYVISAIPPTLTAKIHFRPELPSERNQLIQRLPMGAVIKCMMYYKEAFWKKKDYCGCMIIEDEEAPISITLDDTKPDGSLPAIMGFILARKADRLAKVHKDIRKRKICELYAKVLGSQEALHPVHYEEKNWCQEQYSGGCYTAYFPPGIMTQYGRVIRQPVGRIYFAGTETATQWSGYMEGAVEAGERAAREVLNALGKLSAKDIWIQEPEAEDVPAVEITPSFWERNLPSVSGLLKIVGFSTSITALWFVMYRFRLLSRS
The experiment in a line: Inhibition of bovine brain MAOA using kynuramine as a substrate after 30 mins by spectrofluorometric method. In short, it runs like this:
(§1)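 Mitochondria isolated from beef brain were pretreated for 30 min at 38 °C with 1 μM L-deprenyl to isolate MAO-A, or with 1 μM clorgyline to isolate MAO-B. Compounds in DMSO were preincubated for 30 min at 38 °C in potassium phosphate buffer at pH 7.4. Kynuramine was then added at four concentrations (5 μM–0.1 mM final) for 30 min.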

In experiment [2] the target is T2, Amine oxidase [flavin-containing] B (Bos taurus, UniProt P56560).
T2 sequence (P56560 whole entry): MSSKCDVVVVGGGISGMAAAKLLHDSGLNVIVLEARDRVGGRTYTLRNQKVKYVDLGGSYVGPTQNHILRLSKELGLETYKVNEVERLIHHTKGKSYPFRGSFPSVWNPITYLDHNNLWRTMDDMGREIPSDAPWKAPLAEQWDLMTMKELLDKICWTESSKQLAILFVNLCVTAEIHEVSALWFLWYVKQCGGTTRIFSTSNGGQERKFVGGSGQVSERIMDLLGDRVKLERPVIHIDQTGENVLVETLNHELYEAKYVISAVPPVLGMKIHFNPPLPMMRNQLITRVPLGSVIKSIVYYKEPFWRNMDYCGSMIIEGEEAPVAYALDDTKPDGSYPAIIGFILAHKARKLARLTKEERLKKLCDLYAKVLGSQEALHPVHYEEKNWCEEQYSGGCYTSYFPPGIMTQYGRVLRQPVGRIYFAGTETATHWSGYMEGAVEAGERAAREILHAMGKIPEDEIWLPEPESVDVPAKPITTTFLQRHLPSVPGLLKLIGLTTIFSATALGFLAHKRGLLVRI
Put plainly: Inhibition of bovine brain MAOB using kynuramine as a substrate after 30 mins by spectrofluorometric method. In outline: as §1

The species named for the next experiment is Bos taurus. The experiment in a line: Selectivity index, ratio of Ki for bovine MAOB to Ki for bovine MAOA. In outline: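 Selectivity was calculated as Ki(MAO-B)/Ki(MAO-A). Each Ki came from a Dixon plot of kynuramine deamination by beef brain mitochondria, with 1 μM clorgyline present for MAO-B or 1 μM L-deprenyl for MAO-A, read fluorimetrically.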

The structures appear in SMILES notation.

In the case of `Cn1ccc(N2C[C@H](CO)OC2=O)c1`, the inhibitory constant (Ki) in experiment [1] was 1 µM; in experiment [2], greater than 10 µM. Also, the Ratio Ki in the experiment filed under Bos taurus is greater than 10.
With `Cn1ccc(N2C[C@H](CN=[N+]=[N-])OC2=O)c1`, the inhibition constant (Ki) worked out at 0.2 µM in experiment [1] and 360 µM in experiment [2]. For the same molecule, the Ratio Ki in the experiment filed under Bos taurus amounted to 1800.
For the molecule `Cn1ccc(N2C[C@H](CN)OC2=O)c1`, the Ki worked out at 0.01 µM in experiment [1] and 180 µM in experiment [2]. Besides, the Ratio Ki in the experiment listed under Bos taurus was determined as 18000.
Taken in the same sequence, the figures for `COC[C@H]1CN(c2ccn(C)c2)C(=O)O1` were 0.3 µM, 170 µM and 567.
As to `C=CCn1ccc(N2C[C@H](CNC)OC2=O)c1`, the inhibitory constant (Ki) turned out to be 0.1 µM in experiment [1] and 2 µM in experiment [2]. In addition, in the experiment filed under Bos taurus, the Ratio Ki was determined as 20.
Taken in the same sequence, the figures for `CCn1ccc(N2C[C@H](CN)OC2=O)c1` were 0.13 µM, 25 µM and 192.
For `CCn1ccc(N2C[C@H](CO)OC2=O)c1`, in that order: 0.003 µM, 0.3 µM and 100.
Taken in the same sequence, the figures for `COC[C@H]1CN(c2ccc(OCC[C@@H](O)C(F)(F)F)cc2)C(=O)O1` [BEFLOXATONE] were 0.0025 µM, 0.22 µM and 88.
As for `C=CCn1ccc(N2C[C@H](CO)OC2=O)c1`, the inhibition constant (Ki) in experiment [1] is 0.35 µM; in experiment [2], 625 µM. The Ratio Ki in the experiment filed under Bos taurus came out at 1790.
For `C=CCn1ccc(N2C[C@H](CN=[N+]=[N-])OC2=O)c1`, the Ki worked out at 0.004 µM in experiment [1] and 100 µM in experiment [2]. For the same molecule, the Ratio Ki in the experiment filed under Bos taurus amounted to 25000.
For `CCn1ccc(N2C[C@H](CNC)OC2=O)c1`, in that order: 0.08 µM, 18 µM and 225.
For `C=CCn1ccc(N2C[C@H](COC)OC2=O)c1`, in that order: 0.001 µM, 200 µM and 200000.
Taken in the same sequence, the figures for `CCn1ccc(N2C[C@H](CN=[N+]=[N-])OC2=O)c1` were 0.0008 µM, 20 µM and 25000.
`C=CCn1ccc(N2C[C@H](CN)OC2=O)c1`: the figures for the Ki in experiment [1] and in experiment [2] were 0.7 µM and 8 µM, respectively. In addition, the Ratio Ki in the experiment listed under Bos taurus is 11.
Taken in the same sequence, the figures for `CCn1ccc(N2C[C@H](COC)OC2=O)c1` were 0.0006 µM, 1.3 µM and 2170.
For `CNC[C@H]1CN(c2ccn(C)c2)C(=O)O1`, in that order: 0.007 µM, greater than 100 µM and greater than 14300.

The term Ki denotes a dissociation constant, usually derived from enzyme kinetics or from competition with a known ligand. Higher therefore signals weaker binding.
